Compounds with a hit are over-represented: about 4.8% of the library has one in this group of screens.
UCH37 inh = inhibitors of human deubiquitinating enzyme UCH37; AID 588478; inhibition, % (concentration not given with the values); purified proteasome/UCH37, Ub-AMC cleavage fluorescence; Q9Y5K5; actives 0.33% (n = 330,000);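 active = mean inhibition over replicate wells above about 20%, limit read from the data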
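Test system – human UCH37 enzyme supplied as purified proteasome complex · Incubation – 30 min preincubation with enzyme, 25 min cleavage at room temperature · Detection – AMC fluorescence from Ub-AMC cleavage, excitation 355 nm, emission 460 nm · Benchmarks – no-proteasome wells (full inhibition) and compound-free wells (no inhibition)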
NALP1 inh = NALP1 inhibition; S. cerevisiae NALP1/ASC/caspase-1 growth, X-gal OD620, 72 h; AID 2071; actives 0.61% (n = 280,000); inhibition, % at 10 µM; in the data active = inhibition mostly above about 24%, no sharp cut-off; inactive = mostly below about 32%
ALR H2O2 inh = blocks human ALR sulfhydryl oxidase activity. P55789. purified ALR, DTT oxidation, H2O2 HRP-luminol luminescence. inhibition, % (test concentration not listed). actives 3.8% (n = 290,000). AID 485317;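 active = mean replicate inhibition above about 79%, with every replicate also reaching it, limit read from the data; inconclusive = only one of the two criteria met; inactive = mean below limit and not every replicate reaching it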
Target sequence (P55789 whole entry, looked up): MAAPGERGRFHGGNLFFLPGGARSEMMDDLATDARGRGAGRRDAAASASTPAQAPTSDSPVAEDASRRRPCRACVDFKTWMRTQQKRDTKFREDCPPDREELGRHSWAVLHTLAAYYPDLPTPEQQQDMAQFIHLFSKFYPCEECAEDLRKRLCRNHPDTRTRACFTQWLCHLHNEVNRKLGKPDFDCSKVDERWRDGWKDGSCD
ATG4B inhibitor = ATG4B (human) cysteine protease inhibition; Q9Y4P1; ATG4B cleavage of LC3-PLA2, NBD-HPC fluorescence, 1 h; inhibition, % at 8.33 µM; actives 0.51% (n = 340,000); AID 504462; in the data active = inhibition above about 40%
NALP3 yeast inh = inhibitors of NALP3 inflammasome in yeast. AID 2825. Yeast reconstituted NLRP3/ASC/caspase-1, beta-gal luminescence, 24 h. inhibition, % at 10 µM. actives 0.39% (n = 330,000);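 active = inhibition of 50% or more; inactive = inhibition below 50%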
Calb FLC = C. albicans growth modulation with fluconazole | growth inhibition, % (concentration not given with the values) | C. albicans CaCi-2 + fluconazole, Alamar Blue growth, 48 h | actives 0.57% (n = 300,000);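 active = growth inhibition above about 58% in most replicates, limit read from the data, passing the limit was not always enough; inconclusive = exactly half the replicates above a set limit; inactive = most replicates below a set limit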;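 also: all wells also contain fluconazole at 8 µg/ml as a sub-toxic cotreatment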
Numbers stand for hits; n = inactive; u = inconclusive; x = no result shown.

SMILES	UCH37 inh	NALP1 inh	ALR H2O2 inh	ATG4B inhibitor	NALP3 yeast inh	Calb FLC
Cc1ccc(-c2nnc(N(C)C(=O)c3cccnc3)s2)cc1	n	41.2	n	n	n	n
COC(=O)CSCc1nc2ccccc2[nH]c1=O	n	n	99	n	n	n
CCN1/C(=C2/SC(=S)NC2=O)Sc2ccccc21	n	n	91	n	n	u
COCc1cc(C)nc(NN=Cc2ccc(-c3ccc(Cl)cc3[N+](=O)[O-])o2)c1C#N	n	x	x	x	x	x
O=C(NN=Cc1ccc(-c2cccc(C(F)(F)F)c2)o1)c1cccc(F)c1	n	x	x	x	x	x
COc1ccc2nc(Nc3ccccc3)sc2c1	n	n	94.1	n	n	n
COc1ccc(-c2n[nH]c(=S)n2CC(C)C)cc1	n	n	88	n	n	n
Cc1cccc2sc(NNC(=O)c3cc(=O)c4ccccc4o3)nc12	x	n	x	n	n	n
CC(C)c1c(C(=O)NN=Cc2cccc3ccccc23)nnn1-c1nonc1N	n	x	x	x	x	x
Cc1cc(Br)cc(C)c1NC(=S)NC(=O)CC(C)C	n	n	90.3	n	n	n
O=C(Cc1ccc([N+](=O)[O-])cc1)NNC(=O)c1ccc2c(c1)OCO2	n	n	n	n	n	113
Cn1c(SCC(=O)Nc2cccc(F)c2)nc2c(c1=O)SCC2	n	n	94	n	n	n
O=C(NCCCN1CCOCC1)c1cc(-c2ccc(O)cc2)on1	n	n	98.3	n	n	n
Cc1c(NC(=S)NN=Cc2ccccc2O)c(=O)n(-c2ccccc2)n1C	n	x	x	x	x	x
O=C(Cc1nc2ccccc2s1)c1ccc(O)cc1O	x	n	n	x	n	91
CN(C)C=Nc1nc2ncc(-c3ccc(Cl)cc3)c(N=CN(C)C)n2n1	n	x	x	x	x	x
N#Cc1ccccc1NC(=O)CSC1=Nc2ccccc2C2CC=NN12 (configuration not stated)	n	n	n	n	n	n
O=C(COc1ccc(C=NNC(=O)C(=O)N2CCCCC2)cc1)Nc1ccccc1Cl	n	x	x	x	x	x
ON=C1CC2(Cc3nonc31)OCCO2	n	x	x	x	x	x
CC(=NNC(=S)NCC(C)(C)C)c1cc(F)cc(F)c1O	n	x	x	x	x	x
COc1ccc(C(C)=NNS(C)(=O)=O)c(OC)c1	n	x	x	x	x	x
COc1ccc(N2CCN(C(CNS(C)(=O)=O)c3ccco3)CC2)cc1 (configuration not stated)	n	n	92	n	n	n
CC(=NNC(=O)Cc1ccccc1[N+](=O)[O-])c1cccnc1	n	x	x	x	x	x
NC(=O)C1CCN(c2nc(-c3ccc(F)cc3)cs2)CC1	n	x	n	n	n	x
Cc1ccc(S(=O)(=O)N(CC(=O)Nc2ccc(Cl)c([N+](=O)[O-])c2)C2CCCCC2)cc1	n	n	n	n	n	n
SMILES	UCH37 inh	NALP1 inh	ALR H2O2 inh	ATG4B inhibitor	NALP3 yeast inh	Calb FLC
COc1cc(CC2COC(=O)C2(O)Cc2ccc(O)c(OC)c2)ccc1O (configuration not stated)	n	n	87	n	n	n
O=C(CSc1nc2ccccc2s1)c1ccc(O)cc1O	n	n	n	n	n	n
COc1cccc(NC(=S)/C(=C(\[O-])c2ccc([N+](=O)[O-])cc2)[n+]2ccccc2)c1	n	n	98.9	n	n	n
O=C(NN=Cc1ccc(N2CCOCC2)cc1)c1cccs1	n	x	x	x	x	x
Cc1ccc(N/N=C/c2ccncc2)cc1	x	n	99.2	n	n	99.7
N#Cc1sc2nc(N3CCCCC3)c3c(c2c1N)CCCC3	n	n	98	n	n	n
O=C(NCCCN1CCOCC1)c1cc(-c2ccc(Br)cc2)on1	n	n	x	n	n	n
Cc1nc(C(=O)N2CCCC(N3CCN(c4ccccc4C)CC3)C2)cs1 (configuration not stated)	n	n	n	n	n	n
CC(=NNC(=O)CC(C)C)c1ccc(Cl)c(Cl)c1	n	x	x	x	x	x
COc1cccc(Nc2ccccc2C(=O)O)c1	n	n	98.5	n	n	u
O=C(CN1CCN(S(=O)(=O)c2ccc(Br)cc2)CC1)c1ccc(O)c(O)c1	n	n	96.3	n	n	n
